Format in all cases: functional
Assay [1] concerns Candida albicans. The experiment in a line: Antimicrobial activity against Candida albicans ATCC 10145 at 5 mg/ml after 48 hrs by agar well diffusion assay. The conditions noted are these: ATCC 10145, 48 h, read-out: IZ. The method, boiled down: (§1)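 Agar well diffusion against S. aureus NCTC-7447 and E. coli NCTC-10416 (maintained on Mueller-Hinton agar, 24 h, 37 ± 1 °C) and C. albicans ATCC-10145 (Sabouraud dextrose agar, 48 h, 28 ± 1 °C). Inocula: colonies suspended in 5 mL sterile saline. Wells pre-incubated 1 h in refrigerator, then incubated 24 h at 37 °C (bacteria) or 48 h at 28 °C (fungi). Inhibition zone diameter measured. DMSO blank.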
Background: A growth-free zone around the sample is the usual read-out of agar diffusion tests.

Assay [2] concerns Staphylococcus aureus. The assay can be described thus: Antimicrobial activity against Staphylococcus aureus NCTC 7447 by twofold serial dilution method. In a few lines:
(§2)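 MIC by two-fold serial dilution, limited to compounds giving inhibition zones of at least 18 mm in the well diffusion screen. Strains: S. aureus NCTC-7447 and E. coli NCTC-10416 on Mueller-Hinton agar at 37 ± 1 °C; C. albicans ATCC-10145 on Sabouraud dextrose agar at 28 ± 1 °C. Inocula were colony suspensions in sterile saline. MIC taken as the lowest concentration (highest dilution) inhibiting growth.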

For assay [3], the system named is Escherichia coli. The experiment in a line: Antimicrobial activity against Escherichia coli NCTC 10416 at 5 mg/ml after 24 hrs by agar well diffusion assay. The conditions noted are these: NCTC 10416, 24 h, read-out: IZ. The method, boiled down:
as §1

The test system of assay [4] is Escherichia coli. The experiment in a line: Antimicrobial activity against Escherichia coli NCTC 10416 by twofold serial dilution method. The method, boiled down: as §2
Assay [5] concerns Staphylococcus aureus. The assay can be described thus: Antimicrobial activity against Staphylococcus aureus NCTC 7447 at 5 mg/ml after 24 hrs by agar well diffusion assay. The following applies: NCTC 7447, 24 h, read-out: IZ. In a few lines: as §1

This note sets out measurements from ChEMBL document CHEMBL1275312, “Synthesis of new pyrrolo[2,3-d]pyrimidine derivatives as antibacterial and antifungal agents” (2010).

One may read the MIC as the lowest concentration that inhibits growth of the organism.

Structures are written as SMILES. ≈ marks a conversion by molar mass, not a printed value.

Take `N=c1c2cc(-c3ccc(Cl)cc3)n(-c3ccccc3)c2ncn1N`: the zone of inhibition at 5000 µg/mL was 27 mm in assay [1], 22 mm in assay [3] and 21 mm in assay [5]. The results for the minimal inhibitory concentration (MIC) in assay [2] and in assay [4] were 310 µg/mL (≈ 923 µM) and 1250 µg/mL (≈ 3720 µM), respectively.
